Here are results for twelve molecules from ChEMBL document CHEMBL4411326 (J Med Chem, 2019).

What is called Ki is a measure of affinity in units of concentration, obtained from inhibition or displacement. Low readings indicate tighter binding, high ones weaker binding. Usually inhibition stands for the relative decrease from the control value, in per cent. What is called EC50 is the concentration giving half of the maximal effect.

Experiment [1] is described as follows: Displacement of [3H]-cytisine from alpha4beta2* nAChR in Wistar rat cerebral cortex membranes after 75 mins. In kind it is cell membranes.
Experiment [2] has as its target T1, Neuronal acetylcholine receptor subunit alpha-7 (Rattus norvegicus, UniProt Q05941). The experiment can be described thus: Displacement of [3H]-methyllycaconitine from alpha7* nAChR in rat brain P2 membranes after 2.5 hrs by liquid scintillation spectrometry. Type of experiment: cell membranes. In general terms: Displacement assays read how much labelled ligand stays bound in the presence of the test substance.

The target of experiment [3] is Neuronal acetylcholine receptor subunit alpha-7 (Rattus norvegicus) (UniProt Q05941). As to the kind of experiment: Displacement of [3H]-methyllycaconitine from alpha7* nAChR in rat brain P2 membranes at 1 uM after 2.5 hrs by liquid scintillation spectrometry relative to control. Type of experiment: cell membranes. A digest of the protocol:
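[3H]-Methyllycaconitine binding on rat brain minus cortex, striatum and cerebellum […]. Percent inhibition measured at 1 μM compound. Four independent experiments in duplicate.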

Experiment [4] can be described thus: (§1) Agonist activity at nAChR in human SH-SY5Y cells assessed as increase in intracellular Ca2+ levels measured every 2 secs for 3 mins by Fluo4AM-fluorescent dye based assay. As to conditions: 0.05 h. Type of experiment: cell-based. A digest of the protocol: (§2)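 SH-SY5Y cells (native nAChRs) in DMEM/F12 with 10% FBS were plated at 5000-10000 cells/well and grown 48-72 h. Cells were loaded with Fluo-4 AM (1.824 μM) and probenecid (1.25 mM). Compound was added just before reading; fluorescence at ex/em 485/535 nm. Mean ± SEM of three independent experiments, each with 5-6 measurements.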

For the next experiment, the species on record is Rattus norvegicus. The experiment can be described thus: Selectivity ratio of Ki for alpha7* nAChR in rat brain P2 membranes to Ki for alpha4beta2* nAChR in Wistar rat cerebral cortex membranes. Type of experiment: cell membranes.
For experiment [5], the target named is Neuronal acetylcholine receptor subunit alpha-7 (Homo sapiens, UniProt P36544). As to the kind of experiment: Agonist activity at human alpha7 nAChR expressed in mouse Neuro2a cells co-expressing chaperone NACHO assessed as increase in intracellular Ca2+ levels in presence of PNU120596 by calcium flux assay. Type of experiment: cell-based. (In general: Calcium flux is commonly read through the fluorescence of an indicator in the cells.)
Chain of Neuronal acetylcholine receptor subunit alpha-7 (Homo sapiens, UniProt P36544) (P36544 whole entry): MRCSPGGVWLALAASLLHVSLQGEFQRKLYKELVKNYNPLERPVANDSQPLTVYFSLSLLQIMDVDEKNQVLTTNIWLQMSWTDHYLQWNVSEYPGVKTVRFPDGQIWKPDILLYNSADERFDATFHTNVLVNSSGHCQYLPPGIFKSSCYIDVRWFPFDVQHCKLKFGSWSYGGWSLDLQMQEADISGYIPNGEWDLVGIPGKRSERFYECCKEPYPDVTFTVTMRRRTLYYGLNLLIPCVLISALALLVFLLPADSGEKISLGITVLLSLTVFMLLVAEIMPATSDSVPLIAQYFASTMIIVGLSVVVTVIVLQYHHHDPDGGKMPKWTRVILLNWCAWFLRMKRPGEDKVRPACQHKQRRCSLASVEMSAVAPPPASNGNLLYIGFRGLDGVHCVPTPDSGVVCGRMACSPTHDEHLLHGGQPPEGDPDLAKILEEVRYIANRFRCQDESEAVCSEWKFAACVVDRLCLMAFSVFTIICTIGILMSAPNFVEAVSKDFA

The target in experiment [6] is T1, Neuronal acetylcholine receptor subunit alpha-7. As to the kind of experiment: Agonist activity at rat alpha7 nAChR expressed in Xenopus laevis oocytes after 4 to 5 days at -60 mV holding potential by […] assay. In kind it is cell-based. The essentials: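 Two-electrode voltage clamp on defolliculated stage V-VI Xenopus laevis oocytes (collagenase 2 mg/mL, 2 h, 21-24 °C, Ca2+-free Barth's, pH 7.6). Oocytes were injected with 9.2 ng cRNA of human α3+β2 (1:1) or rat α7 plus chaperone NACHO (2:1). Agonist applications were separated by 5 min washout in normal frog Ringer's.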
On the technique in general: Patch clamp records ionic current or voltage across a cell membrane.

The test system of the next experiment is SH-SY5Y. The description is as §1. In kind it is cell-based. A digest of the protocol:
as §2

SMILES strings stand for the structures. Activity calls are given as the source filed them. No cut-off for these calls is given here. Some results are limits rather than exact numbers.

T1 sequence (Q05941 whole entry): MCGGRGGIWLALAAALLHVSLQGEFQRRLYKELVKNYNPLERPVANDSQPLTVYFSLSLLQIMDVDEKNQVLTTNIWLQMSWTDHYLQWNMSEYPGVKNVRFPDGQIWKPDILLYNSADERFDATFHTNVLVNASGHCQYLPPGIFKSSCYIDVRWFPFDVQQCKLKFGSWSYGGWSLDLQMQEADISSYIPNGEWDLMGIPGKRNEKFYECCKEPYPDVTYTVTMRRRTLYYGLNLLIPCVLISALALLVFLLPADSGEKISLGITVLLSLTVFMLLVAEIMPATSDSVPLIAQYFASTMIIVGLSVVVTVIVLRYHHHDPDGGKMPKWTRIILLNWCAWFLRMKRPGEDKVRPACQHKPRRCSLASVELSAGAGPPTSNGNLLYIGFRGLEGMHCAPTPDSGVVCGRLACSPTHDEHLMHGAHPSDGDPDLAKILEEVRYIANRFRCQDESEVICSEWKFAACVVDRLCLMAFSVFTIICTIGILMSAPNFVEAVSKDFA
Chain of Neuronal acetylcholine receptor subunit alpha-7 (Rattus norvegicus) (Q05941 whole entry): as above

Regarding `CN[C@@H]1[C@H]2CC[C@H](C2)[C@H]1c1cccnc1`, the Ki is 0.206 µM in experiment [1] and greater than 1 µM in experiment [2]. The same molecule showed an inhibition in experiment [3] of 15%.

As for `CN1CCC[C@H]1c1cccnc1` [NICOTINE], the affinity in experiment [1] corresponds to a Ki of 0.00231 µM. In experiment [4], the EC50 worked out at 22.5 µM.

On to `CN(C)[C@@H]1[C@H]2CC[C@H](C2)[C@H]1c1cccnc1`, for which the inhibitory constant (Ki) was 0.554 µM in experiment [1] and greater than 1 µM in experiment [2]. In addition, the inhibition in experiment [3] is 6%. For the same molecule, in the experiment filed under Rattus norvegicus, the Ratio Ki was greater than 2.

Consider `N[C@@H]1[C@@H]2CC[C@@H](C2)[C@H]1c1cccnc1`, for which the Ki in experiment [1] amounted to 0.00211 µM; in experiment [2], 0.046 µM. The EC50 turned out to be 0.048 µM in experiment [5], 5.98 µM in experiment [6] and 1.92 µM in experiment [4].

Take `CN[C@@H]1[C@@H]2CC[C@@H](C2)[C@H]1c1ccc(Cl)nc1`: the Ki in experiment [1] was 0.00312 µM; in experiment [2] it was 0.116 µM. Further, the Ratio Ki in the experiment listed under Rattus norvegicus was 37.

In the case of `N[C@@H]1[C@H]2CC[C@H](C2)[C@H]1c1cccnc1`, the Ki in experiment [1] was 0.166 µM; in experiment [2], greater than 1 µM. In experiment [3], this molecule registered an inhibition of 30%.

`CN(C)[C@@H]1[C@@H]2CC[C@@H](C2)[C@H]1c1ccc(Cl)nc1`: the Ki is 0.043 µM in experiment [1] and greater than 1 µM in experiment [2]. In addition, the inhibition in experiment [3] was determined as 33%. The EC50 is 6.45 µM in experiment [5] and greater than 10 µM in experiment [6]. Also, the result with SH-SY5Y was inactive.

As for `N[C@@H]1[C@H]2CC[C@H](C2)[C@H]1c1ccc(Cl)nc1`, the inhibition constant (Ki) in experiment [1] was determined as 0.028 µM; in experiment [2], 0.227 µM.

`CN(C)[C@@H]1[C@@H]2CC[C@@H](C2)[C@H]1c1cccnc1`: the inhibition constant Ki in experiment [1] was 0.059 µM; in experiment [2] it was greater than 1 µM. The same molecule returned an inhibition in experiment [3] of 8%. Further, the Ratio Ki in the experiment listed under Rattus norvegicus is greater than 17.

Turning to `CN(C)[C@@H]1[C@H]2CC[C@H](C2)[C@H]1c1ccc(Cl)nc1`, the Ki in experiment [1] was 0.294 µM; in experiment [2], greater than 1 µM. In experiment [3], this molecule returned an inhibition of 18%.

As for `N[C@@H]1[C@@H]2CC[C@@H](C2)[C@H]1c1ccc(Cl)nc1`, the Ki was determined as 0.00131 µM in experiment [1] and 0.0105 µM in experiment [2]. The values for the EC50 in experiment [5], in experiment [6] and in experiment [4] were 0.024 µM, 2.71 µM and 0.22 µM, respectively.

On to `CN[C@@H]1[C@@H]2CC[C@@H](C2)[C@H]1c1cccnc1`, for which the Ki in experiment [1] came out at 0.0102 µM; in experiment [2], 0.352 µM. The figures for the half-maximal effective concentration (EC50) in experiment [5] and in experiment [6] were 2.29 µM and greater than 10 µM, respectively. For the same molecule, the outcome in the experiment on SH-SY5Y was inactive.
